Experimental data from ChEMBL document CHEMBL4020824, “Discovery of Potent and Orally Bioavailable Dihydropyrazole GPR40 Agonists” (J Med Chem, 2018).
Calls of active or inactive are those of the source. The rule behind the calls is not given here.

Assays:
[1] = molecular target: T1, Free fatty acid receptor 1 (Homo sapiens, UniProt O14842); assay: Agonist activity at human GPR40 expressed in CHOA12 cells assessed as induction of Ca2+ mobilization by FLIPR assay; assay type: functional, cell-based
[2] = molecular target: T2, Peroxisome proliferator-activated receptor gamma (Homo sapiens, UniProt P37231); assay: Agonist activity at PPARgamma (unknown origin)
T2 sequence (P37231 whole entry): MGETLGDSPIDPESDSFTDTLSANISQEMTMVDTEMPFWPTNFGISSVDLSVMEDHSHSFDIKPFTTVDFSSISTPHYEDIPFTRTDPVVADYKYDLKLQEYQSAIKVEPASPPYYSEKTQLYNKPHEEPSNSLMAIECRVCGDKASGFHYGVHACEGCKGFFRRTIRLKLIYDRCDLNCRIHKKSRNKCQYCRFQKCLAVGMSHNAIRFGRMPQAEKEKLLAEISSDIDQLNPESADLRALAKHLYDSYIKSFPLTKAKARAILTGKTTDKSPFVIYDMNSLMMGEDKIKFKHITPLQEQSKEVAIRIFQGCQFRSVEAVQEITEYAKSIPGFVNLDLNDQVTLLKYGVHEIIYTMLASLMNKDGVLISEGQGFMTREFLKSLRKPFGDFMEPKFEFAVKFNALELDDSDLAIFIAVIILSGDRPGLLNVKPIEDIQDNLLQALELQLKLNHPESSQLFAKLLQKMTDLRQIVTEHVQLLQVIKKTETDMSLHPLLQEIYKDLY

Liver [3] = assay: (§1) Drug level in human liver microsomes treated with 2-((4S,5S)-1-(4-(((3R,4R)-1-(5-Ethoxy-2-fluorophenyl)-3-methylpiperidin-4-yl)oxy)phenyl)-4-methyl-3-(trifluoromethyl)-4,5-dihydro-1H-pyrazol-5-yl)acetic acid at 1 to 3 uM incubated for 20 mins in presence of NADPH measured after 90 mins by LC/MS/MS analysis; assay type: ADME, microsome
Procedure, shortened: (§2)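 Human or rat liver microsomal incubations. The read-outs were % parent remaining, % D-ring dealkylation metabolites, % GSH adducts, and half-life (min). The metabolites followed were CYP450-mediated oxidative de-alkylation products (phenols) and GSH conjugates.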

Liver [4] = assay: as §1, with “rat” for “human”; assay type: ADME, microsome; procedure, shortened: as §2
[5] = molecular target: T1, Free fatty acid receptor 1; assay: Agonist activity at human GPR40 expressed in CHOA12 cells assessed as induction of Ca2+ mobilization at 8.3 uM by FLIPR assay relative to compound 2; assay type: functional, cell-based
Mus musculus = assay: Antidiabetic activity in C57BL/6J mouse assessed as glucose lowering effect at 1 mg/kg, po administered 1 hr prior to glucose challenge measured after 120 mins by IPGTT; assay type: functional, organism-based
Liver [6] = assay: (§3) Drug level in human liver microsomes treated with 2-((4S,5S)-1-(4-(((3R,4R)-1-(5-Chloro-2-methoxypyridin-4-yl)-3-methylpiperidin-4-yl)oxy)phenyl)-4-methyl-3-(trifluoromethyl)-4,5-dihydro-1H-pyrazol-5-yl)acetic acid at 1 to 3 uM incubated for 20 mins in presence of NADPH measured after 90 mins by LC/MS/MS analysis; assay type: ADME, microsome; procedure, shortened: as §2
Liver [7] = assay: as §3, with “rat” for “human”; assay type: ADME, microsome; procedure, shortened: as §2

T1 sequence (O14842 whole entry): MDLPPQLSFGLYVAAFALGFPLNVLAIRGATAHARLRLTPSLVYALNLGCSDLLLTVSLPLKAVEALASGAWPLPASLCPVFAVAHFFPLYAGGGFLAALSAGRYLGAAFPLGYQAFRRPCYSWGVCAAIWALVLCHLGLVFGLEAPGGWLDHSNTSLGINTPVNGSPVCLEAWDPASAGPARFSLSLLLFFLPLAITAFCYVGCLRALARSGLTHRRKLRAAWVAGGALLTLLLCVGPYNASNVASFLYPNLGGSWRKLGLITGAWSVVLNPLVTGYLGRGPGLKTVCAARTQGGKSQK

Row | Structure (SMILES) | EC50 [1] [nM] | Activity [5] | other results
1 | COc1ccc(F)c(-c2ccc(Cc3ccc(N4N=C(C(F)(F)F)[C@@H](C)[C@@H]4CC(=O)O)cc3)c(C)c2)c1 |  |  | EC50 [2]: 2600 nM
2 | C[C@@H]1C(C(F)(F)F)=NN(c2ccc(OC3CCN(c4ccc(F)cc4)CC3)cc2)[C@H]1CC(=O)O | 2550 to 2730 |  | 
3 | C[C@@H]1CN(c2cc(O)ccc2F)CC[C@H]1Oc1ccc(N2N=C(C(F)(F)F)[C@@H](C)[C@@H]2CC(=O)O)cc1 |  |  | Drug uptake (Liver [3]): Metabolite_Detected; Drug uptake (Liver [4]): Metabolite_Detected
4 | COc1ccc(F)c(-c2ccc(Cc3ccc(N4C[C@H](C(F)(F)F)C[C@@H]4CC(=O)O)cc3)c(C)c2)c1 |  |  | Activity (Mus musculus): Active
5 | C[C@@H]1CN(c2cc(O)ncc2Cl)CC[C@H]1Oc1ccc(N2N=C(C(F)(F)F)[C@@H](C)[C@@H]2CC(=O)O)cc1 |  |  | Drug uptake (Liver [6]): Metabolite_Detected; Drug uptake (Liver [7]): Metabolite_Detected

Continued, in another order:

Row | EC50 [1] [nM] | Activity [5] | Structure (SMILES) | other results
6 | 680 |  | COc1ccc(C#N)c(N2CCC(Oc3ccc(N4N=C(C(F)(F)F)[C@@H](C)[C@@H]4CC(=O)O)cc3)CC2)c1 | 
7 |  | Active | COc1ccc(F)c(N2CC[C@H](COc3ccc(N4C[C@H](C(F)(F)F)C[C@@H]4CC(=O)O)cc3)C2)c1 | 
8 |  | Active | COc1ccc(F)c(N2CCC(Cc3ccc(N4C[C@H](C(F)(F)F)C[C@@H]4CC(=O)O)cc3)CC2)c1 | 
9 | 1200 to 2600 | Active | COc1ccc(F)c(N2CCC(Oc3ccc(N4CCC[C@@H]4CC(=O)O)cc3)CC2)c1 | 
10 | 2830 to 5360 | Active | COc1ccc(F)c(N2CCC(Oc3ccc(N4C[C@H](C(F)(F)F)C[C@@H]4CC(=O)O)cc3)C2)c1 (stereo partly specified) | 
11 | 450 to 720 |  | CCc1ccc(F)c(N2CCC(Oc3ccc(N4N=C(C(F)(F)F)[C@@H](C)[C@@H]4CC(=O)O)cc3)CC2)c1 | 
12 |  | Active | COc1ccc(F)c(N2CC[C@@H](COc3ccc(N4C[C@H](C(F)(F)F)C[C@@H]4CC(=O)O)cc3)C2)c1 | 
